Laboratory results published in ChEMBL document CHEMBL1671752, “Genotypic characterization of UL23 thymidine kinase and UL30 DNA polymerase of clinical isolates of herpes simplex virus: natural polymorphism and mutations associated with resistance to antivirals” (Antimicrob Agents Chemother, 2010).

How the values were obtained:
Human alphaherpesvirus 1 [1] = assay: Antiviral activity against Herpes simplex virus 1 isolate 1 harboring C6G N23S K36E L42P G240E A265T and A207P mutations in thymidine kinase and S33G, A330R, N425T, V905M mutations in DNA polymerase infected in african green monkey Vero cells by plaque reduction assay; assay type: functional, organism-based; conditions: Human alphaherpesvirus 1, isolate 1, Vero
Summary of the method: (§1)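 EC50 by plaque reduction assay in Vero cells against acyclovir and foscarnet. Vero cells grown in RPMI 1640 with 2% fetal bovine serum, 2 mM glutamine, 20 μg/ml vancomycin and 20 μg/ml amikacin. KOS (HSV-1) and gHSV2 (HSV-2) run as susceptible controls in each assay. […] HSV type confirmed by immunofluorescence with type-specific monoclonal antibodies.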

Human alphaherpesvirus 1 [2] = assay: Antiviral activity against Herpes simplex virus 1 isolate 3 harboring N23S, K36E, R89Q, A265T, Y53D mutations in thymidine kinase and S33G, A330R, V905M, E1005K mutations in DNA polymerase infected in african green monkey Vero cells by plaque reduction assay; assay type: functional, organism-based; conditions: Human alphaherpesvirus 1, isolate 3, Vero; summary of the method: as §1
Human alphaherpesvirus 1 [3] = assay: Antiviral activity against Herpes simplex virus 1 isolate 4 harboring N23S, K36E -1C 553 = frameshift mutations in thymidine kinase and S33G, A330R, A899V, L1188F mutations in DNA polymerase infected in african green monkey Vero cells by plaque reduction assay; assay type: functional, organism-based; conditions: Human alphaherpesvirus 1, isolate 4, Vero; summary of the method: as §1
Human alphaherpesvirus 1 [4] = assay: Antiviral activity against Herpes simplex virus 1 isolate 5 harboring N23S, K36E, A192V, G251C, A265T, V267L, P268T, -1G 856 = frameshift mutations in thymidine kinase and A330R, V905M, T1208A, H98Y mutations in DNA polymerase infected in african green monkey Vero cells by plaque reduction assay; assay type: functional, organism-based; conditions: Human alphaherpesvirus 1, isolate 5, Vero; summary of the method: as §1
Human alphaherpesvirus 1 [5] = assay: Antiviral activity against Herpes simplex virus 1 isolate 6 harboring N23S, K36E, R89Q, +1G 437-438 = Stop 225 mutations in thymidine kinase and S33G, A330R, A646T, S1123L, P1124H, T1208A, R1229I mutations in DNA polymerase infected in african green monkey Vero cells by plaque reduction assay; assay type: functional, organism-based; conditions: Human alphaherpesvirus 1, isolate 6, Vero; summary of the method: as §1
Human alphaherpesvirus 1 [6] = assay: Antiviral activity against Herpes simplex virus 1 isolate 7 harboring N23S, K36E, R89Q, +1C 464-465 = Stop 228 mutations in thymidine kinase and S33G, A330R, P1124H, T1208A, A870G mutations in DNA polymerase infected in african green monkey Vero cells by plaque reduction assay; assay type: functional, organism-based; conditions: Human alphaherpesvirus 1, isolate 7, Vero; summary of the method: as §1
Human alphaherpesvirus 1 [7] = assay: Antiviral activity against Herpes simplex virus 1 isolate 8 harboring N23S, K36E, R89Q, +1G 437-438 = Stop 228 mutations in thymidine kinase and A330R, P875S, V905M, P1124H, T1208A mutations in DNA polymerase infected in african green monkey Vero cells by plaque reduction assay; assay type: functional, organism-based; conditions: Human alphaherpesvirus 1, isolate 8, Vero; summary of the method: as §1
Human alphaherpesvirus 1 [8] = assay: Antiviral activity against Herpes simplex virus 1 isolate 9 harboring N23S, K36E, R89Q, +1G 437-438 = Stop 228 mutations in thymidine kinase and S33G, A330R, V905M, A1203T, T1208A mutations in DNA polymerase infected in african green monkey Vero cells by plaque reduction assay; assay type: functional, organism-based; conditions: Human alphaherpesvirus 1, isolate 9, Vero; summary of the method: as §1
Human alphaherpesvirus 1 [9] = assay: Antiviral activity against Herpes simplex virus 1 isolate 10 harboring N23S, K36E, R89Q, A265T C336Y mutations in thymidine kinase and S33G, A330R, V905M mutations in DNA polymerase infected in african green monkey Vero cells by plaque reduction assay; assay type: functional, organism-based; conditions: Human alphaherpesvirus 1, isolate 10, Vero; summary of the method: as §1
Human alphaherpesvirus 1 [10] = assay: Antiviral activity against Herpes simplex virus 1 isolate 11 harboring N23S, K36E, G251C, A265T, P268T, R176W mutations in thymidine kinase and S33G, A330R, P1124H, T1208A, S724N, V117L, L267M mutations in DNA polymerase infected in african green monkey Vero cells by plaque reduction assay; assay type: functional, organism-based; conditions: Human alphaherpesvirus 1, isolate 11, Vero; summary of the method: as §1
Human alphaherpesvirus 2 [11] = assay: Antiviral activity against Herpes simplex virus 2 isolate 12 harboring G39E, N78D, L140F, S66P, A72S mutations in thymidine kinase and A9T, P15S, L60P mutations in DNA polymerase infected in african green monkey Vero cells by plaque reduction assay; assay type: functional, organism-based; conditions: Human alphaherpesvirus 2, isolate 12, Vero; summary of the method: as §1
Human alphaherpesvirus 2 [12] = assay: Antiviral activity against Herpes simplex virus 2 isolate 13 harboring, M183I mutations in thymidine kinase and A9T, P15S, R41H, L60P, E139K, A232T mutations in DNA polymerase infected in african green monkey Vero cells by plaque reduction assay; assay type: functional, organism-based; conditions: Human alphaherpesvirus 2, isolate 13, Vero; summary of the method: as §1
Human alphaherpesvirus 2 [13] = assay: Antiviral activity against Herpes simplex virus 2 isolate 14 harboring G39E, N78D, M70R mutations in thymidine kinase and A724V mutations in DNA polymerase infected in african green monkey Vero cells by plaque reduction assay; assay type: functional, organism-based; conditions: Human alphaherpesvirus 2, isolate 14, Vero; summary of the method: as §1
Human alphaherpesvirus 2 [14] = assay: Antiviral activity against Herpes simplex virus 2 isolate 15 harboring R221H mutations in thymidine kinase and A9T, P15S, L60P mutations in DNA polymerase infected in african green monkey Vero cells by plaque reduction assay; assay type: functional, organism-based; conditions: Human alphaherpesvirus 2, isolate 15, Vero; summary of the method: as §1
Human alphaherpesvirus 2 [15] = assay: Antiviral activity against Herpes simplex virus 2 isolate 16 harboring D137Stop mutations in thymidine kinase and A9T, P15S, L60P mutations in DNA polymerase infected in african green monkey Vero cells by plaque reduction assay; assay type: functional, organism-based; conditions: Human alphaherpesvirus 2, isolate 16, Vero; summary of the method: as §1
Human alphaherpesvirus 2 [16] = assay: Antiviral activity against Herpes simplex virus 2 isolate 17 harboring G39E, N78D Q222Stop mutations in thymidine kinase and A9T, P15S, L60P, T801P mutations in DNA polymerase infected in african green monkey Vero cells by plaque reduction assay; assay type: functional, organism-based; conditions: Human alphaherpesvirus 2, isolate 17, Vero; summary of the method: as §1
Human alphaherpesvirus 2 [17] = assay: Antiviral activity against Herpes simplex virus 2 isolate 18 harboring A27T, G39E, N78D, -1C 556 = Stop 263, S29A mutations in thymidine kinase and A9T, P15S, L60P, E678G, del, DD676-677 mutations in DNA polymerase infected in african green monkey Vero cells by plaque reduction assay; assay type: functional, organism-based; conditions: Human alphaherpesvirus 2, isolate 18, Vero; summary of the method: as §1
Human alphaherpesvirus 2 [18] = assay: Antiviral activity against Herpes simplex virus 2 isolate 19 harboring G39E, +2G 439-440 = Stop 184 mutations in thymidine kinase and A9T, P15S, L60P, del, DGDE683-686 mutations in DNA polymerase infected in african green monkey Vero cells by plaque reduction assay; assay type: functional, organism-based; conditions: Human alphaherpesvirus 2, isolate 19, Vero; summary of the method: as §1
Human alphaherpesvirus 2 [19] = assay: Antiviral activity against Herpes simplex virus 2 isolate 20 harboring G39E, -1C 467 = Stop 183 mutations in thymidine kinase and A9T, P15S, L60P, E139K, T801P mutations in DNA polymerase infected in african green monkey Vero cells by plaque reduction assay; assay type: functional, organism-based; conditions: Human alphaherpesvirus 2, isolate 20, Vero; summary of the method: as §1
Human alphaherpesvirus 2 [20] = assay: Antiviral activity against Herpes simplex virus 2 isolate 21 harboring G39E, N78D, L140F, -1C 452 = Stop 183 mutations in thymidine kinase and P15S, L60P, E678G mutations in DNA polymerase infected in african green monkey Vero cells by plaque reduction assay; assay type: functional, organism-based; conditions: Human alphaherpesvirus 2, isolate 21, Vero; summary of the method: as §1
Human alphaherpesvirus 2 [21] = assay: Antiviral activity against Herpes simplex virus 2 isolate 22 harboring G39E, N78D, L140F, +1G 439-440 = Stop 229 mutations in thymidine kinase and A9T, P15S, L60P, E678G, Y823C mutations in DNA polymerase infected in african green monkey Vero cells by plaque reduction assay; assay type: functional, organism-based; conditions: Human alphaherpesvirus 2, isolate 22, Vero; summary of the method: as §1
Human alphaherpesvirus 2 [22] = assay: Antiviral activity against Herpes simplex virus 2 isolate 23 harboring G39E, N78D, L140F, +1G 439-440 = Stop 229 mutations in thymidine kinase and A9T, P15S, L60P, I291V mutations in DNA polymerase infected in african green monkey Vero cells by plaque reduction assay; assay type: functional, organism-based; conditions: Human alphaherpesvirus 2, isolate 23, Vero; summary of the method: as §1
Human alphaherpesvirus 2 [23] = assay: Antiviral activity against Herpes simplex virus 2 isolate 24 harboring G39E, -1G 440 = Stop 229 mutations in thymidine kinase and A9T, P15S, L60P, E139K, H837R mutations in DNA polymerase infected in african green monkey Vero cells by plaque reduction assay; assay type: functional, organism-based; conditions: Human alphaherpesvirus 2, isolate 24, Vero; summary of the method: as §1
Human alphaherpesvirus 2 [24] = assay: Antiviral activity against Herpes simplex virus 2 isolate 25 harboring I101S mutations in thymidine kinase and D785N, V544A mutations in DNA polymerase infected in african green monkey Vero cells by plaque reduction assay; assay type: functional, organism-based; conditions: Human alphaherpesvirus 2, isolate 25, Vero; summary of the method: as §1
Human alphaherpesvirus 1 [25] = assay: Antiviral activity against Herpes simplex virus 1 isolate 2 harboring C6G, N23S, K36E, R41H, A192V, A265T, L170P mutations in thymidine kinase and S33G, A330R, V905M, T1208A mutations in DNA polymerase infected in african green monkey Vero cells by plaque reduction assay; conditions: Human alphaherpesvirus 1, isolate 2, Vero

Compound: Nc1nc2c(ncn2COCCO)c(=O)[nH]1 [ACYCLOVIR]
- EC50 (Human alphaherpesvirus 1 [1]): > 50 µM
- EC50 (Human alphaherpesvirus 1 [2]): 35 µM
- EC50 (Human alphaherpesvirus 1 [3]): 16 µM
- EC50 (Human alphaherpesvirus 1 [4]): 16 µM
- EC50 (Human alphaherpesvirus 1 [5]): 26 µM
- EC50 (Human alphaherpesvirus 1 [6]): 31 µM
- EC50 (Human alphaherpesvirus 1 [7]): 10 µM
- EC50 (Human alphaherpesvirus 1 [8]): > 50 µM
- EC50 (Human alphaherpesvirus 1 [9]): 22 µM
- EC50 (Human alphaherpesvirus 1 [10]): > 50 µM
- EC50 (Human alphaherpesvirus 2 [11]): 43 µM
- EC50 (Human alphaherpesvirus 2 [12]): 33 µM
- EC50 (Human alphaherpesvirus 2 [13]): 24 µM
- EC50 (Human alphaherpesvirus 2 [14]): 11 µM
- EC50 (Human alphaherpesvirus 2 [15]): > 50 µM
- EC50 (Human alphaherpesvirus 2 [16]): > 50 µM
- EC50 (Human alphaherpesvirus 2 [17]): 18 µM
- EC50 (Human alphaherpesvirus 2 [18]): > 50 µM
- EC50 (Human alphaherpesvirus 2 [19]): > 50 µM
- EC50 (Human alphaherpesvirus 2 [20]): > 50 µM
- EC50 (Human alphaherpesvirus 2 [21]): > 50 µM
- EC50 (Human alphaherpesvirus 2 [22]): > 50 µM
- EC50 (Human alphaherpesvirus 2 [23]): > 50 µM
- EC50 (Human alphaherpesvirus 2 [24]): 42 µM
- EC50 (Human alphaherpesvirus 1 [25]): 11 µM

Compound: O=C(O)P(=O)(O)O [FOSCARNET]
- EC50 (Human alphaherpesvirus 1 [1]): < 66 µM
- EC50 (Human alphaherpesvirus 1 [2]): < 66 µM
- EC50 (Human alphaherpesvirus 1 [3]): < 66 µM
- EC50 (Human alphaherpesvirus 1 [4]): < 66 µM
- EC50 (Human alphaherpesvirus 1 [5]): < 66 µM
- EC50 (Human alphaherpesvirus 1 [6]): < 66 µM
- EC50 (Human alphaherpesvirus 1 [7]): < 66 µM
- EC50 (Human alphaherpesvirus 1 [8]): 106 µM
- EC50 (Human alphaherpesvirus 1 [9]): < 66 µM
- EC50 (Human alphaherpesvirus 1 [10]): 644 µM
- EC50 (Human alphaherpesvirus 2 [11]): < 66 µM
- EC50 (Human alphaherpesvirus 2 [12]): < 66 µM
- EC50 (Human alphaherpesvirus 2 [13]): 92 µM
- EC50 (Human alphaherpesvirus 2 [14]): 99 µM
- EC50 (Human alphaherpesvirus 2 [15]): < 66 µM
- EC50 (Human alphaherpesvirus 2 [16]): < 66 µM
- EC50 (Human alphaherpesvirus 2 [17]): < 66 µM
- EC50 (Human alphaherpesvirus 2 [18]): < 66 µM
- EC50 (Human alphaherpesvirus 2 [19]): < 66 µM
- EC50 (Human alphaherpesvirus 2 [20]): 89 µM
- EC50 (Human alphaherpesvirus 2 [21]): 76 µM
- EC50 (Human alphaherpesvirus 2 [22]): < 66 µM
- EC50 (Human alphaherpesvirus 2 [23]): < 66 µM
- EC50 (Human alphaherpesvirus 2 [24]): 145 µM
- EC50 (Human alphaherpesvirus 1 [25]): < 66 µM
